Drawing on ChEMBL document CHEMBL4732250, “Investigations on substituted (2-aminothiazol-5-yl)(imidazo[1,2-a]pyridin-3-yl)methanones for the treatment of Alzheimer's disease” (Bioorg Med Chem, 2021), this text covers inhibition in vivo and Activity for nine compounds.

Calls of active or inactive are those of the source. No cut-off for these calls is given here.

In series [1] the test system is Rattus norvegicus. Kind of series: Antiinflammatory activity in Sprague-Dawley rat chronic model of formalin-induced paw edema assessed as inhibition of rat paw edema at 50 mg/kg, po pre treated for 1 hr followed by formalin-stimulation and measured after 5 days by plethysmometeric method relative to control. It is filed as functional. Conditions: 120 h, time 5 day. In short, it runs like this:
(§1)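 Chronic paw edema. Oral pre-dose in 0.2% agar; after 1 h, 0.1 mL 2% formalin in saline injected into the left hind sub-plantar paw, repeated on 5 consecutive days. Paw volume by plethysmometer. % inhibition of edema size relative to disease control, days 1–5. n = 6, mean ± SEM, one-way ANOVA with Tukey's test.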

Series [2] relates to Rattus norvegicus. Kind of series: Antiinflammatory activity in Sprague-Dawley rat acute model of carrageenan-induced paw edema assessed as inhibition of rat paw edema at 50 mg/kg, po pre treated for 1 hr followed by carrageenan-stimulation and measured after 3 hrs by plethysmometeric method relative to control.
The test system of series [3] is Rattus norvegicus. The series can be described thus: Antiinflammatory activity in Sprague-Dawley rat acute model of carrageenan-induced paw edema assessed as inhibition of rat paw edema at 50 mg/kg, po pre treated for 1 hr followed by carrageenan-stimulation and measured after 3 hrs by plethysmometeric method relative to control. The series is classed as functional. The conditions noted are these: time 4 hrs. The method in brief:
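SD rats of either sex, 150–200 g, n = 6, dosed orally in 0.2% agar suspension. After 1 h, 0.1 mL 1% carrageenan in saline injected into the left hind sub-plantar paw. Paw volume measured by mercury plethysmometer before and 3 h after injection. % edema inhibition calculated. Mean ± SEM.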

The test system of series [4] is Rattus norvegicus. The series can be described thus: Antialzheimer activity against AlCl3-induced Sprague-Dawley rat assessed as reduction in plaque formation in the cortex region at 50 mg/kg, po after 28 days by congo red staining based microscopic method. It is filed as functional, organism-based. The conditions noted are these: time 28.0 day. The method in brief:
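Cortical amyloid plaques in Congo red-stained brain sections viewed at 100X. Rats had 28 days of oral dosing in 0.2% agar plus AlCl3 4.2 mg/kg i.p.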

Series [5] concerns Rattus norvegicus. Kind of series: Antiinflammatory activity in Sprague-Dawley rat chronic model of formalin-induced paw edema assessed as inhibition of rat paw edema at 50 mg/kg, po pre treated for 1 hr followed by formalin-stimulation and measured after 1 day by plethysmometeric method relative to control. The series is classed as functional. The conditions noted are these: 24 h. The method in brief:
as §1

Series [6] concerns Rattus norvegicus. The series can be described thus: Antiinflammatory activity in Sprague-Dawley rat chronic model of formalin-induced paw edema assessed as inhibition of rat paw edema at 50 mg/kg, po pre treated for 1 hr followed by formalin-stimulation and measured after 2 days by plethysmometeric method relative to control. It is filed as functional. Conditions: 48 h, time 2 day. In short, it runs like this:
as §1

Series [7] has as its system Rattus norvegicus. The series can be described thus: Antiinflammatory activity in Sprague-Dawley rat chronic model of formalin-induced paw edema assessed as inhibition of rat paw edema at 50 mg/kg, po pre treated for 1 hr followed by formalin-stimulation and measured after 3 days by plethysmometeric method relative to control. The series is classed as functional. The conditions noted are these: 72 h, time 3 day. In short, it runs like this:
as §1

Series [8] has as its system Rattus norvegicus. The series can be described thus: Antiinflammatory activity in Sprague-Dawley rat chronic model of formalin-induced paw edema assessed as inhibition of rat paw edema at 50 mg/kg, po pre treated for 1 hr followed by formalin-stimulation and measured after 4 days by plethysmometeric method relative to control. The series is classed as functional. Conditions: 96 h, time 4 day. In short, it runs like this:
as §1

Series [9] has as its system Rattus norvegicus. Kind of series: Antiinflammatory activity in Sprague-Dawley rat chronic model of formalin-induced paw edema assessed as inhibition of rat paw edema at 50 mg/kg, po pre treated for 1 hr followed by formalin-stimulation and measured after 5 day by plethysmometeric method relative to control. The series is classed as functional. The conditions noted are these: 120 h. In short, it runs like this: as §1

The subject of series [10] is Rattus norvegicus. Kind of series: Antialzheimer activity against AlCl3-induced Sprague-Dawley rat assessed as improved in spatial working memory at 50 mg/kg, po for 7 to 28 days by elevated plus maze test. It is filed as functional, organism-based. The conditions noted are these: time 7-28 day.
Series [11] relates to Rattus norvegicus. The series can be described thus: Antialzheimer activity against AlCl3-induced Sprague-Dawley rat assessed as improved in learning memory by measuring suppression of CAR at 50 mg/kg, po for 7 to 28 days by pole test. It is filed as functional, organism-based. The conditions noted are these: time 7-28 day. In short, it runs like this:
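Cook's pole-climbing apparatus used for conditioned avoidance response with foot shock, in acquisition and test sessions. Rats received oral dosing in 0.2% agar plus AlCl3 4.2 mg/kg i.p. daily for 28 days. CAR was recorded on days 7, 14, 21 and 28. n = 6 per group.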

The subject of series [12] is Rattus norvegicus. The series can be described thus: Antialzheimer activity against AlCl3-induced Sprague-Dawley rat assessed as improved in working memory at 50 mg/kg, po for 7 to 28 days by Y maze test. It is filed as functional, organism-based. Conditions: time 7-28 day. The method in brief: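 Y-maze: rats trained for 5 consecutive days. Arm entries recorded; SAP = total entries minus two; % alteration = actual ÷ maximum alteration × 100. Assessed on days 7, 14, 21 and 28 of daily oral dosing in 0.2% agar plus AlCl3 4.2 mg/kg i.p. n = 6, two-way ANOVA with Tukey's test.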

Series [13] can be described thus: Toxicity in AlCl3-induced Sprague-Dawley rat assessed as reduction in HGB level at 50 mg/kg, po after 28 days by automated haematology analyser. It is filed as organism-based. Conditions: in vivo, 672 h, time 28 day. The method in brief:
(§2)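 On day 29 of the AlCl3 model (28 days of oral dosing), blood was drawn from the retro-orbital sinus under isoflurane into heparinized tubes. Haemoglobin and haematocrit were measured on a haematology analyser.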

A short description of series [14]: Toxicity in AlCl3-induced Sprague-Dawley rat assessed as reduction in HCT level at 50 mg/kg, po after 28 days by automated haematology analyser. It is filed as organism-based. Conditions: in vivo, 672 h, time 28 day. In short, it runs like this: as §2
Series [15] in a line: Toxicity in AlCl3-induced Sprague-Dawley rat assessed as reduction in serum albumin level at 50 mg/kg, po after 28 days by automated analyser. The conditions noted are these: in vivo, 672 h, time 28 day. It is filed as organism-based. In short, it runs like this:
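Under isoflurane, retro-orbital blood was collected into non-heparinized tubes after the 28-day AlCl3 model with oral dosing. Serum % albumin and total protein were measured on an automated clinical chemistry analyser.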

For series [16], the system named is Rattus norvegicus. Kind of series: Antialzheimer activity against AlCl3-induced Sprague-Dawley rat assessed as reduction in brain LPO activity at 50 mg/kg, po after 28 days by UV-VIS spectrophotometric method. The series is classed as functional, organism-based. The conditions noted are these: time 28.0 day. In short, it runs like this:
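Brain LPO as MDA by the TBA reaction. AlCl3 model: oral dosing in 0.2% agar for 28 days plus AlCl3 4.2 mg/kg i.p. daily. Day-29 brains were homogenized in HBSS pH 7.4 and the pellet resuspended. Reaction with SDS, acetic acid pH 3.5 and TBA at 95 °C for 1 h, then n-butanol:pyridine extraction. Read at 532 nm, extinction coefficient applied, per gram organ. n = 6.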

For series [17], the system named is Rattus norvegicus. Kind of series: Antialzheimer activity against AlCl3-induced Sprague-Dawley rat assessed as change in brain SODactivity at 50 mg/kg, po after 28 days. The conditions noted are these: time 28.0 day. It is filed as functional, organism-based. The method in brief: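 Brain SOD activity. Rats were dosed orally for 28 days in 0.2% agar suspension, each followed by AlCl3 4.2 mg/kg i.p. Brains were taken on day 29, washed in saline and homogenized in chilled 50 mM Tris pH 8.2. Triton X-100 treatment at 4 °C, 30 min, then centrifugation. Pyrogallol was added and A420 read at 0 and 9 min, per gram fresh tissue. n = 6.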

Series [18] concerns Rattus norvegicus. Kind of series: Antialzheimer activity against AlCl3-induced Sprague-Dawley rat assessed as reduction in hippocampal neuronal degeneration at 50 mg/kg, po after 28 days by H and E staining based microscopic method. The series is classed as functional, organism-based. The conditions noted are these: time 28.0 day. In short, it runs like this:
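Hippocampal neuronal degeneration. After 28 days of oral dosing in 0.2% agar with daily AlCl3 4.2 mg/kg i.p., brain sections were HE-stained and hippocampal regions examined at 100X.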

Series [19] in a line: Toxicity in AlCl3-induced Sprague-Dawley rat assessed as stomach lesion at 50 mg/kg, po after 28 days by H and E staining based microscopic method. The series is classed as organism-based. The conditions noted are these: in vivo, 672 h, time 28 day. In short, it runs like this: (§3)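 Gastrointestinal damage in AlCl3-model rats, 28 days of oral dosing. Stomach and intestines were washed in cold PBS 0.01 M pH 7.4 and fixed 24 h in 10% neutral buffered formalin. After a 70% ethanol wash, haemorrhagic damage was measured by digital vernier caliper for the lesion index. HE-stained sections examined microscopically.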

The nature of series [20]: Toxicity in AlCl3-induced Sprague-Dawley rat assessed as intestine lesion at 50 mg/kg, po after 28 days by H and E staining based microscopic method. The series is classed as organism-based. Conditions: in vivo, 672 h, time 28 day. In short, it runs like this: as §3
Series [21] is described as follows: Toxicity in AlCl3-induced Sprague-Dawley rat assessed as focal erosions in stomach at 50 mg/kg, po after 28 days by H and E staining based microscopic method. The series is classed as organism-based. The conditions noted are these: in vivo, 672 h, time 28 day. The method in brief:
as §3

Series [22] in a line: Toxicity in AlCl3-induced Sprague-Dawley rat assessed as focal erosions in intestine at 50 mg/kg, po after 28 days by H and E staining based microscopic method. The series is classed as organism-based. The conditions noted are these: in vivo, 672 h, time 28 day. In short, it runs like this: as §3

By inhibition in vivo is commonly meant how much of the control response was suppressed. As to `Cc1ccn2c(C(=O)c3cnc4ccccn34)cnc2c1`, the figures for the inhibition in vivo at 50 mg/kg in the series with Rattus norvegicus [1] and in the series with Rattus norvegicus [2] were 61% and 67%, respectively.

`Cc1ccn2c(C(=O)c3sc(N)nc3-c3ccccc3)cnc2c1`: the inhibition in vivo at 50 mg/kg in the series on Rattus norvegicus [3] was determined as 26%.

With `Nc1nc(-c2ccccc2)c(C(=O)c2cnc3ccccn23)s1`, the inhibition in vivo at 50 mg/kg in the series on Rattus norvegicus [3] worked out at 40%.

Regarding `Cc1nc(N)sc1C(=O)c1cnc2ccccn12`, the inhibition in vivo at 50 mg/kg with Rattus norvegicus [3] came out at 53%.

As for `Nc1ncc(C(=O)c2cnc3ccccn23)s1`, the inhibition in vivo at 50 mg/kg in the series on Rattus norvegicus [3] amounted to 33%.

On to `Cc1ccn2c(C(=O)c3sc(N)nc3N(C)C)cnc2c1`, for which the result in the series on Rattus norvegicus [4], in the series with Rattus norvegicus [10], in the series on Rattus norvegicus [11], in the series on Rattus norvegicus [12], in the series with Rattus norvegicus [16] and in the series with Rattus norvegicus [17] was Active. In addition, the outcome with Rattus norvegicus [18] was Active. In addition, the inhibition in vivo at 50 mg/kg was 85% in the series with Rattus norvegicus [3]; 58% in the series on Rattus norvegicus [5]; 67% with Rattus norvegicus [6]; 65% in the series on Rattus norvegicus [7]; 60% with Rattus norvegicus [8]; 63% in the series on Rattus norvegicus [9]. In addition, the Activity entry in [13], in series [14], in series [15], in series [19], in series [20] and in series [21] was “Non-Toxic” each time. Besides, the Activity result in [22] is “Non-Toxic”.

For `Cc1ccn2c(C(=O)c3sc(N)nc3C)cnc2c1`, the inhibition in vivo at 50 mg/kg in the series with Rattus norvegicus [3] was found to be 66%.

Regarding `Cc1ccc2ncc(C(=O)c3sc(N)nc3-c3ccccc3)n2c1`, in the series with Rattus norvegicus [3], the inhibition in vivo at 50 mg/kg was 77%.

Take `Cc1ccn2c(C(=O)c3cnc(N)s3)cnc2c1`: the inhibition in vivo at 50 mg/kg in the series with Rattus norvegicus [3] amounted to 77%; in the series with Rattus norvegicus [5], 30%; in the series on Rattus norvegicus [6], 24%; in the series with Rattus norvegicus [7], 36%; with Rattus norvegicus [8], 23%; in the series with Rattus norvegicus [9] it was 18%.
